According to paper PMC4272346 (Biochemistry, 2013):

Columns and labels:
NS3h [1] = target: T1, NS3h (Hepatitis C virus genotype 1b, UniProt Q9WMX2); test: Electrophoretic mobility shift assay of NS3h-Cy5-dT15 complex; type: binding
NS3h [2] = target: T1, NS3h; test: ATPase assay 1: DNA; type: biochemical
NS3h [3] = target: T1, NS3h; test: ATPase assay 2: NS3h-catalyzed ATP hydrolysis in the absence of nucleic acids; type: biochemical
NS3h [4] = target: T1, NS3h; test: Differential scanning calorimetry; type: binding; details: 10 μM NS3h, 300 μM ATA
Outline: (§1)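 Where present, dT20 was at 10 μM, and the test compound was at 10 μM–5 mM. Samples were heated 20–100 °C at 1 °C/min, with a repeat scan of the same sample as baseline. Fitting used a scaled two-state model. For the NS3h-dT20 samples, Tm versus compound concentration was fitted to a dose-response equation.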

NS3h-dT20 complex = NS3h-dT20 complex (Hepatitis C virus genotype 1b, UniProt Q9WMX2); test: DSC of pre-assembled NS3h-dT20 complex; type: binding
Outline: as §1

NS3h [5] = target: T1, NS3h; test: Isothermal titration calorimetry; type: binding
Outline: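 NS3h was dialysed overnight into 25 mM MOPS pH 7.0, 1.25 mM MgCl2, 0.01% Tween 20, quantified by A280 (ε 52,360 M−1cm−1) and used at 20 μM. The test compound was 250 μM in dialysis buffer, given as 16 injections of 3 μl at 300 s intervals at 5 °C, with the first injection excluded. Baseline was zeroed on the mean of the last three injections, then fitted to an independent sites model. Three titrations were run.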

NS3h_D290N = test: FP-based DNA binding assay, displacement from mutant; parameters: species or system hepatitis C virus; details: Cy5-dT15 displacement at EC85 of protein
Outline: (§2)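 Fluorescence polarization displacement using C-terminally His-tagged NS3h helicase domain mutants and wildtype. Each protein was at its EC85 from titration, with the test compound added in DMSO. Excitation 635 nm, emission 667 nm. IC50 came from dose-response fits, and Ki from Cheng-Prusoff using protein EC50 and concentration, assuming competition with DNA.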

NS3h_E291Q = test: as above; parameters: species or system hepatitis C virus; details: Cy5-dT15 displacement at EC85 of protein
Outline: as §2

NS3h_H369K = test: as above; parameters: species or system hepatitis C virus; details: Cy5-dT15 displacement at EC85 of protein
Outline: as §2

NS3h_E493Q = test: as above; parameters: species or system hepatitis C virus; details: Cy5-dT15 displacement at EC85 of protein
Outline: as §2

NS3h R467E = test: as above; parameters: species or system hepatitis C virus; details: Cy5-dT15 displacement at EC85 of protein
Outline: as §2

full-length NS3 = full-length NS3 (Hepatitis C virus genotype 1b, UniProt Q9WMX2); test: Studies repeated with full-length NS3 with and without NS4A; details: presence and absence of NS4A
NS3h (wildtype) [6] = details: read-out: IC50, polarization shift of a Cy5 labeled oligonucleotide; NS3h bound to Cy5-labeled DNA oligonucleotide; ref 11 (Mukherjee et al.); cited from earlier work
NS3h (wildtype) [7] = target: T2, NS3h (wildtype) (Hepatitis C virus (genotype 1b, con1; …, UniProt Q9WMX2 1192-1657); test: ITC
NS3h (wildtype) [8] = target: T2, NS3h (wildtype); test: EMSA

`O=C(O)C1=CC(=C(c2ccc(O)c(C(=O)O)c2)c2ccc(O)c(C(=O)O)c2)C=CC1=O` [ATA, aurintricarboxylic acid] showed an IC50 (NS3h [1]) of 4 µM, a Ki (NS3h [2]) of 1.4 ± 0.2 µM and a Ki (NS3h [3]) of 0.45 ± 0.15 µM. The “Change in enthalpy of unfolding (ΔΔH)” value (NS3h [4]) was -52.1 kcal/mol, the “Increase of unfolding temperature of NS3h” value (NS3h [4]) was 8 °C and the EC50 (NS3h-dT20 complex) was about 500 µM. For the same molecule, the “Maximum decrease of Tm of NS3h-dT20 complex” value (NS3h-dT20 complex; NS3h and dT20 10 μM each, dose response fit) was 11 ± 3 °C, the Kd (NS3h [5]) was 1.3 ± 0.2 µM and the “ATA monomers binding per NS3h (stoichiometry)” value (NS3h [5]; 20 μM NS3h titrated with 250 μM ATA, 5 °C) was 1.5. For the same molecule, the ΔH of binding (NS3h [5]; ITC, 5 °C) was -3.2 ± 0.14 kcal/mol, the ΔS of binding (NS3h [5]; at 5 °C) was 63 J/mol K and the “−TΔS of binding” value (NS3h [5]; at 5 °C) was -4.18 kcal/mol. For the same molecule, the ΔG of binding (NS3h [5]; at 5 °C, from Kd) was -7.39 ± 0.072 kcal/mol, the “Relative Ki (Cheng-Prusoff) compared with wildtype NS3h” value (shortened to “Relative Ki (Cheng-Prusoff)”) (NS3h_D290N) was “notably lower” and the “Relative Ki (Cheng-Prusoff)” value (NS3h_E291Q) was “notably lower”. The “Relative Ki (Cheng-Prusoff)” value (NS3h_H369K) was “similar”, the “Relative Ki (Cheng-Prusoff)” value (NS3h_E493Q) was “higher” and the “Relative Ki (Cheng-Prusoff)” value (NS3h R467E) was “higher”. The “Sensitivity of full-length NS3 compared with NS3h” value (full-length NS3) was “not noted any differences in the sensitivity” and the IC50 (NS3h (wildtype) [6]) was 1.4 µM.

TTTTTTTTTTTTTTTTTTTT (ssDNA) [dT20]: binds (NS3h (wildtype) [7]).

TTTTTTTTTTTTTTT (ssDNA) [Cy5-dT15]: binds (NS3h (wildtype) [8]).
